IC50 and GI50 data for 33 compounds are collected here from ChEMBL document CHEMBL1156296, “Development of novel, highly potent inhibitors of V-RAF murine sarcoma viral oncogene homologue B1 (BRAF): increasing cellular potency through optimization of a distal heteroaromatic group” (J Med Chem, 2010).

Test [1] concerns the target T1, Serine/threonine-protein kinase B-raf (Homo sapiens, UniProt P15056, V600E). Description: Inhibition of human BRAF V600E mutant expressed in baculovirus system. In short, it runs like this:
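Isolated purified V600E BRAF kinase with a 45 min incubation. Enzyme inhibition measured and IC50 derived. Run in triplicate, with one compound measured once.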

Test [2] concerns the target T1, Serine/threonine-protein kinase B-raf. Description: Inhibition of BRAF V600E mutant ERK phosphorylation in human WM266.4 cells. It is filed as cell-based. In short, it runs like this: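 WM266.4 melanoma cells, which carry mutant V600E BRAF, exposed to inhibitor for 6 h. ERK phosphorylation (pERK) measured and IC50 derived. Run in triplicate, with a few compounds measured once.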

Test [3] in a line: Growth inhibition of human WM266.4 cells expressing BRAF V600E mutant after 5 days by SRB assay. It is filed as functional. As to conditions: WM 266-4, 120 h.

T1 sequence (P15056 2-766 V600E limits assumed): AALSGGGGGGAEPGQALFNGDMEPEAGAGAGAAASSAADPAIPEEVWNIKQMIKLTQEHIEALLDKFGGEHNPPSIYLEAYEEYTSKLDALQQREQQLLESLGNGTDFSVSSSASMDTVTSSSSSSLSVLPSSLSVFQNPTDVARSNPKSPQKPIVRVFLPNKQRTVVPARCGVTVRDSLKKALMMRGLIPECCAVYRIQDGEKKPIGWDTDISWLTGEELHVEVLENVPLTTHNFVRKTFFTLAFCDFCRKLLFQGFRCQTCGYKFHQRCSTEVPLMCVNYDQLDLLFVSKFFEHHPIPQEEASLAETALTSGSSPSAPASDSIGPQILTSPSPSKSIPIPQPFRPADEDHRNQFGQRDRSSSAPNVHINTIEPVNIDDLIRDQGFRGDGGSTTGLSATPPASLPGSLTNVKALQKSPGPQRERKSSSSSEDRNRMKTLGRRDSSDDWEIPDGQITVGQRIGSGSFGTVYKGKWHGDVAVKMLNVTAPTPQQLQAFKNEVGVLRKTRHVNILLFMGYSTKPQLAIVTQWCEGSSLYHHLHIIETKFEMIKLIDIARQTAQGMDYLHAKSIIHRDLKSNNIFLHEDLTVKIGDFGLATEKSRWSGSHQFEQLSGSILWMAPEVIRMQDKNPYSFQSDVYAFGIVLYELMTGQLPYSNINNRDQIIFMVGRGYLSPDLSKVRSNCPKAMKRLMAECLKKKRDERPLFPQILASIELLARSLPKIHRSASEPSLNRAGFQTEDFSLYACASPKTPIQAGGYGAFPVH

For the compound `CC(C)(C)c1cc(NC(=O)Nc2ccc(Oc3ccnc4[nH]c(=O)[nH]c34)cc2)n(-c2ccc(F)cc2)n1`, the 50% inhibitory concentration (IC50) in test [1] turned out to be 124 nM; in test [2], 411 nM. Also, the GI50 in test [3] was determined as 540 nM.

Turning to `Cn1c(=O)[nH]c2nccc(Oc3ccc(NC(=O)Nc4cc(C(C)(C)C)nn4-c4cccnc4)cc3)c21`, the half-maximal inhibitory concentration (IC50) in test [1] amounted to 390 nM; in test [2], 830 nM. Also, in test [3], the GI50 came out at 590 nM.

Turning to `CCCn1nc(C(C)(C)C)cc1NC(=O)Nc1ccc(Oc2ccnc3[nH]c(=O)[nH]c23)cc1`, the IC50 in test [1] turned out to be 83 nM; in test [2] it was 10800 nM. The GI50 in test [3] amounted to 9500 nM.

For `CC(C)(C)c1cc(NC(=O)Nc2ccc(Oc3ccnc4[nH]c(=O)[nH]c34)cc2)n(C(C)(C)C)n1`, the half-maximal inhibitory concentration (IC50) was found to be 1190 nM in test [1] and 33000 nM in test [2]. This compound showed a GI50 in test [3] of 26000 nM.

As for `CC(C)(C)c1csc(NC(=O)Nc2ccc(Oc3ccnc4[nH]c(=O)[nH]c34)cc2)n1`, in test [1], the half-maximal inhibitory concentration (IC50) amounted to 7800 nM. The GI50 in test [3] came to 10400 nM.

On to `O=C(Nc1ccc(Oc2ccnc3[nH]c(=O)[nH]c23)cc1)Nc1nnc(C2CCCO2)s1` (stereo not drawn), for which the 50% inhibitory concentration (IC50) in test [1] was determined as 170 nM; in test [2], 58000 nM. This compound showed a GI50 in test [3] of 48900 nM.

In the case of `CC(C)(C)c1cc(NC(=O)Nc2ccc(Oc3ccnc4[nH]c(=O)[nH]c34)cc2)n(-c2ccccn2)n1`, the values for the half-inhibitory concentration (IC50) in test [1] and in test [2] were 210 nM and 6400 nM, respectively. This compound also had a concentration for 50% growth inhibition (GI50) in test [3] of 3400 nM.

Consider `CC(C)(C)c1cc(NC(=O)Nc2ccc(Oc3ccnc4[nH]c(=O)[nH]c34)cc2)n(-c2ccc(F)cc2F)n1`, for which the results for the IC50 in test [1] and in test [2] were 104 nM and 1190 nM, respectively. For the same compound, halving of growth in test [3] (GI50) required 1230 nM.

Turning to `Cn1nc(C(C)(C)C)cc1NC(=O)Nc1ccc(Oc2ccnc3[nH]c(=O)[nH]c23)cc1`, the 50% inhibitory concentration (IC50) in test [1] was 33 nM; in test [2] it was 28000 nM. In test [3], this compound showed a GI50 of 12900 nM.

In the case of `CC(C)(C)c1cc(NC(=O)Nc2ccc(Oc3ccnc4[nH]c(=O)[nH]c34)c3ccccc23)n(-c2ccc(F)cc2)n1`, the IC50 in test [1] came out at 240 nM; in test [2], 203 nM. In addition, the GI50 in test [3] was determined as 20 nM.

In the case of `CC(C)(C)c1cc(NC(=O)Nc2ccc(Sc3ccnc4[nH]c(=O)[nH]c34)cc2)n(-c2ccccc2)n1`, the concentration for half-maximal inhibition (IC50) amounted to 215 nM in test [1] and 70 nM in test [2]. The compound also gave a 50% growth inhibitory concentration (GI50) in test [3] of 12 nM.

As for `Cc1ccc(-n2nc(C(C)(C)C)cc2NC(=O)Nc2ccc(Sc3ccnc4[nH]c(=O)[nH]c34)cc2)cc1`, the half-maximal inhibitory concentration (IC50) in test [1] amounted to 2200 nM; in test [2], 234 nM. The compound also came in with a GI50 in test [3] of 259 nM.

Take `CC(C)(C)c1cc(NC(=O)Nc2ccc(Oc3ccnc4[nH]c(=O)[nH]c34)cc2)n(Cc2ccccc2)n1`: the IC50 came out at 147 nM in test [1] and 13400 nM in test [2]. The compound further returned a 50% growth inhibitory concentration (GI50) in test [3] of 10100 nM.

In the case of `Cc1ccc(-n2nc(C(C)(C)C)cc2NC(=O)Nc2ccc(Oc3ccnc4[nH]c(=O)[nH]c34)c3ccccc23)cc1`, the IC50 turned out to be 670 nM in test [1] and 14 nM in test [2]. The compound further gave a 50% growth inhibitory concentration (GI50) in test [3] of 31 nM.

With `Cn1c(=O)[nH]c2nccc(Oc3ccc(NC(=O)Nc4cc(C(C)(C)C)nn4-c4ccc(F)cc4)c4ccccc34)c21`, the concentration for half-maximal inhibition (IC50) in test [1] worked out at 313 nM; in test [2], 35 nM. Also, in test [3], the concentration for 50% growth inhibition (GI50) is 47 nM.

Take `Cn1c(=O)[nH]c2c(Oc3ccc(NC(=O)Nc4cc(C(C)(C)C)nn4-c4ccccc4)c4ccccc34)ccnc21`: the IC50 in test [1] is 6900 nM; in test [2], 27 nM. The compound also returned a GI50 in test [3] of 167 nM.

In the case of `Cc1ccc(-n2nc(C(C)(C)C)cc2NC(=O)Nc2ccc(Oc3ccnc4c3[nH]c(=O)n4C)c3ccccc23)cc1`, the concentration for half-maximal inhibition (IC50) in test [1] was found to be 6300 nM; in test [2], 70 nM. Further, the GI50 in test [3] amounted to 1090 nM.

Consider `Cn1nc(C(C)(C)C)cc1NC(=O)Nc1ccc(Oc2ccnc3c2[nH]c(=O)n3C)c2ccccc12`, for which the concentration for half-maximal inhibition (IC50) in test [1] came out at 197 nM; in test [2] it was 470 nM. For the same compound, in test [3], the GI50 was determined as 470 nM.

Turning to `Cc1ccc(-n2nc(C(C)(C)C)cc2NC(=O)Nc2ccc(Oc3ccnc4c3n(C)c(=O)n4C)cc2)cc1`, the IC50 was 1800 nM in test [1] and 190 nM in test [2]. Further, in test [3], the 50% growth inhibitory concentration (GI50) came out at 210 nM.

As for `Cn1nc(C(C)(C)C)cc1NC(=O)Nc1ccc(Oc2ccnc3[nH]c(=O)[nH]c23)c2ccccc12`, the figures for the IC50 in test [1] and in test [2] were 11 nM and 2300 nM, respectively. Further, the GI50 in test [3] came out at 670 nM.

Take `CC(C)(C)c1cc(NC(=O)Nc2ccc(Oc3ccnc4[nH]c(=O)[nH]c34)cc2)n(-c2ccc(Cl)cc2)n1`: the values for the half-inhibitory concentration (IC50) in test [1] and in test [2] were 140 nM and 350 nM, respectively. For the same compound, halving of growth in test [3] (GI50) required 530 nM.

Turning to `Cc1cc(NC(=O)Nc2ccc(Oc3ccnc4[nH]c(=O)[nH]c34)cc2)n(-c2ccc(Cl)cc2)n1`, the IC50 in test [1] came to 290 nM; in test [2], 70000 nM. In test [3], the GI50 stood at 21000 nM.

As for `CC(C)c1cc(NC(=O)Nc2ccc(Oc3ccnc4[nH]c(=O)[nH]c34)cc2)n(-c2ccccc2)n1`, the half-inhibitory concentration (IC50) in test [1] was found to be 42 nM; in test [2], 1970 nM. The GI50 in test [3] is 1170 nM.

`CSc1cc(Oc2ccnc3[nH]c(=O)[nH]c23)ccc1NC(=O)Nc1cc(C(C)(C)C)nn1-c1ccc(C)cc1`: the IC50 in test [1] was found to be 76 nM; in test [2], 56 nM. In addition, in test [3], the GI50 stood at 16 nM.

As for `Cn1nc(C(C)(C)C)cc1NC(=O)Nc1ccc(Oc2ccnc3c2[nH]c(=O)n3C)cc1`, the half-maximal inhibitory concentration (IC50) in test [1] came out at 258 nM; in test [2], 2900 nM. This compound showed a GI50 in test [3] of 1920 nM.

For `Cn1c(=O)[nH]c2c(Oc3ccc(NC(=O)Nc4cc(C(C)(C)C)nn4-c4ccccc4)cc3)ccnc21`, the IC50 amounted to 880 nM in test [1] and 130 nM in test [2]. In addition, it took 61 nM to inhibit growth in test [3] by half (GI50).

For `Cc1ccc(-n2nc(C(F)(F)F)cc2NC(=O)Nc2ccc(Oc3ccnc4[nH]c(=O)n(C)c34)cc2)cc1`, the values for the IC50 in test [1] and in test [2] were 176 nM and 3200 nM, respectively. For the same compound, it took 1890 nM to inhibit growth in test [3] by half (GI50).

As to `Cn1c(=O)[nH]c2nccc(Oc3ccc(NC(=O)Nc4cc(C5CC5)nn4-c4ccccc4)cc3)c21`, the IC50 was found to be 143 nM in test [1] and 18200 nM in test [2]. This compound also gave a 50% growth inhibitory concentration (GI50) in test [3] of 3700 nM.

Consider `Cn1c(=O)[nH]c2nccc(Oc3ccc(NC(=O)Nc4cc(C(C)(C)C)nn4-c4ccccc4)cc3)c21`, for which the results for the IC50 in test [1] and in test [2] were 215 nM and 164 nM, respectively. Moreover, in test [3], growth was halved (GI50) at 145 nM.

Regarding `Cn1nc(C(C)(C)C)cc1NC(=O)Nc1ccc(Oc2ccnc3[nH]c(=O)n(C)c23)cc1`, the half-maximal inhibitory concentration (IC50) in test [1] amounted to 84 nM; in test [2], 14100 nM. In test [3], this compound gave a GI50 of 4200 nM.

On to `Cn1c(=O)[nH]c2nccc(Oc3ccc(NC(=O)Nc4cc(C(C)(C)C)nn4-c4ccc(F)cc4)cc3)c21`, for which the half-inhibitory concentration (IC50) in test [1] came to 135 nM; in test [2], 1360 nM. This compound also had a 50% growth inhibitory concentration (GI50) in test [3] of 497 nM.

In the case of `CC(C)(C)c1cc(NC(=O)Nc2ccc(Oc3ccnc4[nH]c(=O)[nH]c34)c3ccccc23)n(-c2ccccc2)n1`, the concentration for half-maximal inhibition (IC50) in test [1] was determined as 510 nM; in test [2], 35 nM. Growth in test [3] was halved (GI50) at 34 nM.

Turning to `Cn1nc(C(C)(C)C)cc1NC(=O)Nc1ccc(Oc2ccnc3[nH]c(=O)n(C)c23)c2ccccc12`, the IC50 in test [1] came to 99 nM; in test [2], 383 nM. The GI50 in test [3] worked out at 161 nM.
